Measured values taken from ChEMBL document CHEMBL1135577, “Synthesis and biological evaluation of structurally highly modified analogues of the antimitotic natural product curacin A” (J Med Chem, 2002).
The source made the active and inactive calls. The rule behind the calls is not given here.

How the values were obtained:
Tubulin (Bos taurus) = test: Inhibition of tubulin polymerization of purified bovine brain tubulin
A2780 [1] = test: Compound was tested for Tubulin polymerization inhibition by using human ovarian carcinoma cell lines.;NA means not active; format: functional, cell-based
How it was run: (§1)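 Tubulin (10 μM final, 1 mg/mL) was preincubated with agent in DMSO (4% v/v final) and 0.8 M monosodium glutamate for 15 min at 30 °C, then cooled to 0 °C and GTP (0.4 mM final) added. Turbidity at 350 nm was followed for 20 min at 30 °C. […] Values are averages of two determinations.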

A2780 [2] = test: Compound was tested for colchicine binding inhibition by using human ovarian carcinoma cell lines (at 5 uM );NA means not active; format: functional, cell-based
How it was run: (§2)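 [3H]colchicine (5 μM) was incubated with 1 μM tubulin and agent (1-250 μM) or DMSO vehicle (5% v/v) at 30 °C for 15 min or 37 °C for 10 min, in 1 M monosodium glutamate, 0.1 M glucose-1-phosphate, 1 mM MgCl2, 1 mM GTP and 0.5 mg/mL BSA. Samples were filtered through DEAE-cellulose and counted by scintillation. Values are means (N = 9 over four concentrations) ± SD.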

MCF7 [3] = test: Tested for 50% growth inhibitory concentration by using MCF-7 cell lines.; format: functional; conditions: Homo sapiens
How it was run: (§3)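 Cultured human tumor cells were seeded at 500-2000 cells/well, allowed to attach for 48 h, then exposed continuously for 48 h to DMSO vehicle or agent at five concentrations (e.g., 50-0.08 μM, 10-0.016 μM or 1-0.0016 μM series), each in quadruplicate. A time-zero plate was included. Cell number was read by MTS/phenazine methanesulfonate at A490-A630. Values are means (N = 4 over 10 concentrations) ± SD.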

A2780 [4] = test: Tested for colchicine binding inhibition, using human ovarian cancer cell lines (at 5 uM ); format: functional
How it was run: as §2

PC-3 [5] = test: 50% Growth inhibitory concentration by using PC -3 human prostate carcinoma cell lines (48h continuous exposure); format: functional; conditions: PC-3, 48 h
How it was run: as §3

A2780 [6] = test: Compound was tested for Tubulin polymerization inhibition by using human ovarian cancer cell lines.; format: functional
How it was run: as §1

2008 [7] = test: 50% Growth inhibitory concentration( GI 50 ) by using 2008 human ovarian carcinoma cell lines.; format: functional
How it was run: as §3

MCF7 [8] = test: Compound was tested for 50% Growth Inhibitory concentration against MCF-7 cell lines.; format: functional; conditions: Homo sapiens
How it was run: (§4)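 Cells (500–2000/well) attached and grew for 48 h, then received DMSO vehicle or agent at five-point 5-fold dilutions (from 50, 10 or 1 μM top) for 48 h, continuous exposure. A time-zero plate was included, and each concentration was run in quadruplicate. Cell number was read by MTS/phenazine methanesulfonate, A490 minus A630. Values are means (N = 4 over 10 concentrations) ± SD.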

A2780 [9] = test: Compound tested for colchicine Binding Inhibition by using human ovarian cancer cell line (at 5 uM ); format: functional
How it was run: (§5)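 [3H]-colchicine (5 μM, 2.3 TBq/mmol) and test agent (1–250 μM) or DMSO vehicle (5% v/v) were incubated with 1 μM purified tubulin at 30 °C for 15 min. The medium held 1 M monosodium glutamate, 0.1 M glucose-1-phosphate, 1 mM MgCl2, 1 mM GTP and 0.5 mg/mL BSA. Samples were filtered through DEAE-cellulose stacks, and […] was counted by scintillation. Values are means (N = 9 over four concentrations) ± SD.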

A2780 [10] = test: Colchicine Binding Inhibition ( CBI ) by using human ovarian cancer cell lines at 5 uM, (values are mean of 9 over 4 concentrations +/- SD); format: functional
How it was run: as §5

MDA-MB-231 [11] = test: Compound was tested for 50% Growth Inhibitory concentration by using MDA - MB231 human breast carcinoma cell lines.; format: functional
How it was run: as §4

A2780 [12] = test: Percent of Tubulin polymerization inhibition by using human ovarian cancer cell lines at a concentration of 5 uM; format: functional
How it was run: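 Purified tubulin (10 μM final, 1 mg/mL) was preincubated 15 min at 30 °C with agent in DMSO (4% v/v final) and 0.8 M monosodium glutamate. Samples were chilled to 0 °C, and GTP was added (0.4 mM final). Turbidity at 350 nm was followed for 20 min after a rapid rise to 30 °C. Inhibition was scaled between vehicle without GTP (100%) and GTP plus vehicle (0%). Values are averages of two determinations.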

A2780 [13] = test: Inhibition of tubulin polymerization in analogy of ca.; format: functional, cell-based; conditions: Homo sapiens
How it was run: as §1

[14] = Average growth inhibition activity in analogy of ca.; format: functional
How it was run: as §3

2008 [15] = test: Compound was tested for 50% growth inhibitory concentration by using human ovarian carcinoma cell lines (2008); format: functional
How it was run: as §3

A2780 [16] = test: Compound was tested for Tubulin polymerization inhibition by using human ovarian carcinoma cell lines.; format: functional
How it was run: as §1

MDA-MB-231 [17] = test: Compound was tested for 50% Growth Inhibitory concentration by using MDA-MB-231 cell lines.; format: functional; conditions: Homo sapiens
How it was run: as §3

PC-3 [18] = test: Compound was tested for 50% growth inhibitory concentration by using human prostate carcinoma cell lines (PC -3); format: functional
How it was run: as §3

A2780 [19] = test: Compound was tested for colchicine Binding Inhibition by using human ovarian carcinoma cell line (at 5 uM ); format: functional
How it was run: as §2

Row | Compound | IC50 (Tubulin (Bos taurus)) [nM] | GI50 (MCF7 [3]) [nM] | inhibition at 5 µM (A2780 [4]) [%] | also measured
1 | CC(C)=C/C=C/CC/C=C\[C@@H]1CSC([C@@H]2C[C@@H]2C)=N1 | > 50000 | – | – | –
2 | C/C=C\[C@@H]1CSC([C@@H]2C[C@@H]2C)=N1 | – | – | – | NA (A2780 [1]): inactive; NA (A2780 [2]): inactive
3 | C=CC[C@@H](CC/C(C)=C/C=C/CC/C=C\[C@@H]1CSC([C@@H]2C[C@@H]2C)=N1)OCC(F)(F)C(F)(F)C(F)(F)F | 5400 | > 10000 | 12 | –
4 | CCCCCCCc1cccc(CC/C=C\[C@@H]2CSC([C@@H]3C[C@@H]3C)=N2)c1 | > 50000 | – | – | –
5 | C=CC[C@@H](CC/C(C)=C/C=C/CC/C=C\[C@@H]1CSC([C@@H]2C[C@@H]2C)=N1)OCOC | 640 | 220 | 81 | –
6 | C=CC[C@@H](CC/C(C)=C/C=C/CC/C=C\[C@@H]1CSC(C(C)(C)C)=N1)OC | – | – | 35 | GI50 (PC-3 [5]): 130 nM; TPI (A2780 [6]): 100%; GI50 2008 [7]: 220 nM
7 | C=CC[C@@H](CC/C(C)=C/C=C/CC/C=C\[C@@H]1CSC([C@H]2C[C@@H]2C)=N1)OC | 770 | 990 | 88 | –
8 | C=CC[C@@H](CC/C(C)=C/C=C/CC/C=C\[C@@H]1CSC([C@@H]2C[C@@H]2C)=N1)OC [CURACIN A] | 720 | – | – | GI50 (MCF7 [8]): 40 nM; inhibition at 5 µM (A2780 [9]): 94%; GI50 (PC-3 [5]): 50 nM; inhibition at 5 µM (A2780 [10]): 78%; GI50 (MDA-MB-231 [11]): 96 nM; TPI (A2780 [12]): 98%; GI50 2008 [7]: 35 nM
9 | COc1cc(/C=C\CC/C=C/C=C(\C)CCC(O)c2cc3ccccc3o2)cc(OC)c1OC (stereo unspecified) | – | – | – | IC50 (A2780 [13]): 1000 nM; GI50 [14]: 250 nM
10 | C=CC[C@@H](CC/C(C)=C/C=C/CC/C=C\[C@@H]1CSC([C@H]2C[C@H]2C)=N1)OC | 2100 | 360 | 48 | –
11 | C=CC[C@@H](CC/C(C)=C/C=C/CC/C=C\[C@@H]1CSC([C@@H]2C[C@@H]2C)=N1)OC(=O)c1ccccc1 | > 80000 | > 10000 | 5 | –
12 | C=CC[C@@H](CC/C(C)=C\C=C\CC/C=C\[C@@H]1CSC([C@@H]2C[C@@H]2C)=N1)OC [CURACIN C] | 2300 | 3600 | 10 | –
13 | C=CC[C@@H](CC/C(C)=C/C=C/CC/C=C\c1csc(C(C)(C)C)n1)OC | – | – | 38 | GI50 (PC-3 [5]): 240 nM; TPI (A2780 [6]): 100%; GI50 2008 [7]: 300 nM
14 | C=CC[C@@H](CC/C=C/C=C/CC/C=C\[C@@H]1CSC([C@@H]2C[C@@H]2C)=N1)OC | – | 340 | 53 | –
15 | C=CC[C@@H](CC/C(C)=C/C=C/CC/C=C\[C@H](CSC(=O)[C@@H]1C[C@@H]1C)NC(C)=O)OC | 1500 | 4200 | 9 | –
16 | C=CC[C@@H](CC/C(C)=C/C=C/CC/C=C\[C@H]1CSC([C@@H]2C[C@@H]2C)=N1)OC | 5500 | > 1000 | 3 | –
17 | COc1cc(/C=C/CC/C=C/C=C(\C)CCC(O)c2cccs2)cc(OC)c1OC (stereo unspecified) | – | – | < 10 | GI50 (PC-3 [5]): 35000 nM; TPI (A2780 [6]): 25%; GI50 2008 [7]: 21000 nM
18 | C=CC[C@@H](CC[C@@]1(C)C[C@@H]1[C@H]1C[C@@H]1CC/C=C\[C@@H]1CSC([C@@H]2C[C@@H]2C)=N1)OC | – | – | – | GI50 2008 [15]: > 50000 nM; TPI (A2780 [16]): 0%; GI50 (MDA-MB-231 [17]): > 50000 nM; GI50 (PC-3 [18]): > 50000 nM; inhibition at 5 µM (A2780 [19]): < 10%
19 | C=CC[C@@H](CC/C(C)=C/C=C/CC/C=C\[C@@H]1COC(C(C)(C)C)=N1)OC | – | – | < 10 | GI50 (PC-3 [5]): 6200 nM; TPI (A2780 [6]): 0%; GI50 2008 [7]: 450 nM
